From ChEMBL document CHEMBL5653622 (Oncotarget, 2016)
Calls of active or inactive are those of the source. The calls are words filed in the database; no cut-off is given here.

Tests used:
[1] = target: Mitogen-activated protein kinase 11 (Homo sapiens) (UniProt Q15759); assay: Inhibition of human p38b MAPK assessed as remaining activity at 10 uM in presence of ATP by radiometric kinase assay relative to control
[2] = target: Mitogen-activated protein kinase 13 (Homo sapiens) (UniProt O15264); assay: Inhibition of human p38d MAPK assessed as remaining activity at 10 uM in presence of ATP by radiometric kinase assay relative to control
[3] = target: RAC-alpha serine/threonine-protein kinase (Homo sapiens) (UniProt P31749); assay: Inhibition of human PKBa assessed as remaining activity at 10 uM in presence of ATP by radiometric kinase assay relative to control
[4] = target: Ribosomal protein S6 kinase beta-1 (Homo sapiens) (UniProt P23443); assay: Inhibition of human S6K1 assessed as remaining activity at 10 uM in presence of ATP by radiometric kinase assay relative to control
[5] = target: Serine/threonine-protein kinase tousled-like 1 (Homo sapiens) (UniProt Q9UKI8); assay: Inhibition of human TLK1 assessed as remaining activity at 10 uM in presence of ATP by radiometric kinase assay relative to control
[6] = target: MAP/microtubule affinity-regulating kinase 4 (Homo sapiens) (UniProt Q96L34); assay: Inhibition of human MARK4 assessed as remaining activity at 10 uM in presence of ATP by radiometric kinase assay relative to control
[7] = target: Dual specificity tyrosine-phosphorylation-regulated kinase 2 (Homo sapiens) (UniProt Q92630); assay: Inhibition of human DYRK2 assessed as remaining activity at 10 uM in presence of ATP by radiometric kinase assay relative to control
[8] = target: Inhibitor of nuclear factor kappa-B kinase subunit beta (Homo sapiens) (UniProt O14920); assay: Inhibition of human IKKb assessed as remaining activity at 10 uM in presence of ATP by radiometric kinase assay relative to control
[9] = target: Homeodomain-interacting protein kinase 2 (Homo sapiens) (UniProt Q9H2X6); assay: Inhibition of human HIPK2 assessed as remaining activity at 10 uM in presence of ATP by radiometric kinase assay relative to control
[10] = target: Serine/threonine-protein kinase PAK 6 (Homo sapiens) (UniProt Q9NQU5); assay: Inhibition of human PAK6 assessed as remaining activity at 10 uM in presence of ATP by radiometric kinase assay relative to control
[11] = target: Misshapen-like kinase 1 (Homo sapiens) (UniProt Q8N4C8); assay: Inhibition of human MINK1 assessed as remaining activity at 10 uM in presence of ATP by radiometric kinase assay relative to control
[12] = target: Protein-tyrosine kinase 6 (Homo sapiens) (UniProt Q13882); assay: Inhibition of human BRK assessed as remaining activity at 10 uM in presence of ATP by radiometric kinase assay relative to control
[13] = target: Ephrin type-B receptor 3 (Homo sapiens) (UniProt P54753); assay: Inhibition of human EPH-B3 assessed as remaining activity at 10 uM in presence of ATP by radiometric kinase assay relative to control
[14] = target: Insulin receptor (Homo sapiens) (UniProt P06213); assay: Inhibition of human IR assessed as remaining activity at 10 uM in presence of ATP by radiometric kinase assay relative to control
[15] = target: Vascular endothelial growth factor receptor 2 (Homo sapiens, UniProt P35968); assay: Inhibition of VEGFR2 (unknown origin) by FRET based Z-LYTE kinase assay
HT-29 = assay: Induction of cell cycle arrest in human HT-29 cells assessed as accumulation of cells at S phase at 0.5 uM incubated for 24 hrs by BrdU and PI staining based flow cytometry analysis; format: functional
Outline: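 HT29 cells exposed for 24h, stained with bromodeoxyuridine and propidium iodide, and cell-cycle distribution measured by flow cytometry.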

SW-620 = assay: Induction of apoptosis in human SW620 cells assessed as increased in cleaved PARP in presence of SN38 by Western blotting analysis; format: functional, cell-based
[16] = Half life in BALB/C mouse spleen at 10 mg/kg, iv by LC/MS-MS analysis; format: ADME, organism-based
Outline: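 Female BALB/c mice received a single bolus of 10mg/kg, either i.v. or p.o. The oral vehicle was DPTW (10% DMSO, 20% PEG400, 5% Tween 80, 65% water). Plasma and spleen homogenates were extracted with methanol containing internal standards. Drug levels were measured by LC/MS-MS, and pharmacokinetic parameters were calculated from the concentration-time profiles.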

[17] = Clearance in BALB/C mouse plasma at 10 mg/kg, po by LC/MS-MS analysis; format: ADME, organism-based
Outline: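 Female BALB/c mice received a single 10mg/kg bolus i.v. or p.o. Plasma (and spleen homogenate) extracted with methanol containing internal standards. Concentrations were measured by LC/MS-MS and PK parameters calculated with modelling software.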

Mus musculus [18] = assay: In vivo inhibition of CHK1 in CRTac:Ncr-Fox1 mouse xenografted with human HT-29 cells assessed as reduction of phosphorylation of CHK1 on S317 at 50 to 100 mg/kg, po administered for 24 hrs by Western blotting analysis; format: functional, organism-based; conditions: dose 50-100 mg/kg
Outline: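 HT29 s.c. xenografts in female athymic nude mice. Single gemcitabine dose 100mg/kg i.v. on day 0, then one inhibitor dose 50 or 100mg/kg p.o. (DPTW vehicle) 24h later. Tumors taken 24h after the last dose, western blotted, and signals quantified by normalizing to GAPDH.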

[19] = Toxicity in CRTac:Ncr-Fox1 mouse xenografted with human HT-29 cells assessed as body weight at 150 mg/kg, po administered for 10 days in presence of irinotecan relative to control; format: organism-based; conditions: in vivo, 240 h, time 10 day
Mus musculus [20] = assay: In vivo inhibition of total CHK1 in CRTac:Ncr-Fox1 athymic mouse xenografted with human Calu-6 cells at 150 mg/kg, po in presence of gemcitabine and carboplatin by Western blotting analysis; format: functional, organism-based
Outline: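 Female CRTac:Ncr-Fox1(nu) athymic mice carried s.c. Calu6 xenografts. Tumors were taken 6h after the last inhibitor dose, lysed in CHAPS buffer, and immunoblotted with GAPDH as loading control.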

Mus musculus [21] = assay: In vivo inhibition of CHK1 in CRTac:Ncr-Fox1 athymic mouse xenografted with human Calu-6 cells assessed as inhibition of CHK1 phosphorylation on S296 at 150 mg/kg, po in presence of gemcitabine and carboplatin by ELISA analysis; format: functional, organism-based
Mus musculus [22] = assay: In vivo inhibition of total CHK1 in CRTac:Ncr-Fox1 athymic mouse xenografted with human Calu-6 cells at 150 mg/kg, po in presence of gemcitabine and carboplatin by ELISA analysis; format: functional, organism-based
[23] = Toxicity in Emu-Myc driven transgenic mouse transplant model of B-cell lymphoma assessed as reduction in weight of thymus at 150 mg/kg, po administered for 9 days; format: organism-based; conditions: in vivo, 216 h, time 9 day
[24] = Toxicity in Emu-Myc driven transgenic mouse transplant model of B-cell lymphoma assessed as increase in weight of spleen at 150 mg/kg, po administered for 9 days; format: organism-based; conditions: in vivo, 216 h, time 9 day

Serine/threonine-protein kinase PAK 6 (Homo sapiens), sequence (Q9NQU5 whole entry, looked up): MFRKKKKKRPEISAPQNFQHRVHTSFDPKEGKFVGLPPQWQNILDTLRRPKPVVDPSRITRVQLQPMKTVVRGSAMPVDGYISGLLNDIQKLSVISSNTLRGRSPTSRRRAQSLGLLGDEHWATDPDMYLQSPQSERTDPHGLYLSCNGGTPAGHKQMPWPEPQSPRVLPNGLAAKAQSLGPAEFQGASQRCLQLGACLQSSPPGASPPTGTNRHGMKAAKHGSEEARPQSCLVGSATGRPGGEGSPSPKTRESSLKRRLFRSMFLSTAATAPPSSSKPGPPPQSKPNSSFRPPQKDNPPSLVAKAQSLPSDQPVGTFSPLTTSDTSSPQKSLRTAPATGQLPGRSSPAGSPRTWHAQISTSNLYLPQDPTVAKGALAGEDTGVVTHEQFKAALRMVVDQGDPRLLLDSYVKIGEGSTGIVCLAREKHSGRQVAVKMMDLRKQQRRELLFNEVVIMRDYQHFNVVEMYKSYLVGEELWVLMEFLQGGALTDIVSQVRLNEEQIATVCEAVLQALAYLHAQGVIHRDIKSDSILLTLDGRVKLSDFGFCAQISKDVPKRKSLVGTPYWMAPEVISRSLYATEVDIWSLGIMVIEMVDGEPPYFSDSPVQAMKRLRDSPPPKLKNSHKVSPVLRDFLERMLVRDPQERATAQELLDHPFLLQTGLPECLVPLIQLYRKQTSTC
MAP/microtubule affinity-regulating kinase 4 (Homo sapiens), sequence (Q96L34 whole entry): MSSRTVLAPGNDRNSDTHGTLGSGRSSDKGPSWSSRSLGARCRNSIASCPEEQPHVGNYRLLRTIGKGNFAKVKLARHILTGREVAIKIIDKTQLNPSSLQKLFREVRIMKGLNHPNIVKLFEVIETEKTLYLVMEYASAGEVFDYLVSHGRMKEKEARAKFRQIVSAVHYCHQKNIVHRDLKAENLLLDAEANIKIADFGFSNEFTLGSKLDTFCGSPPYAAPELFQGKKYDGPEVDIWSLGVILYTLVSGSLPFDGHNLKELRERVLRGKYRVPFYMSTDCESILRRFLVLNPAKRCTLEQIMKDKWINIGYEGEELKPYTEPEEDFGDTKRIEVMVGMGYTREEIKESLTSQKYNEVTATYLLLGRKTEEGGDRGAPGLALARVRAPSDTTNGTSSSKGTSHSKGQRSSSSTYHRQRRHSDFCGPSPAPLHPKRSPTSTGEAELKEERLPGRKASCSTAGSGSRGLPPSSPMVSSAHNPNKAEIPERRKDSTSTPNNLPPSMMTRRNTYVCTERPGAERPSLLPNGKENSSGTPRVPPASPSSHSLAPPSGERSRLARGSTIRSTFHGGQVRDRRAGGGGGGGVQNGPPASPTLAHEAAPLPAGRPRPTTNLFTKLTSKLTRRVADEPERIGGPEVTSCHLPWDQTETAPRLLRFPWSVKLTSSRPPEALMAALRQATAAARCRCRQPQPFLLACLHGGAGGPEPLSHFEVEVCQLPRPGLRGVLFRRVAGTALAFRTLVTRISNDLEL
Vascular endothelial growth factor receptor 2, sequence (P35968 whole entry): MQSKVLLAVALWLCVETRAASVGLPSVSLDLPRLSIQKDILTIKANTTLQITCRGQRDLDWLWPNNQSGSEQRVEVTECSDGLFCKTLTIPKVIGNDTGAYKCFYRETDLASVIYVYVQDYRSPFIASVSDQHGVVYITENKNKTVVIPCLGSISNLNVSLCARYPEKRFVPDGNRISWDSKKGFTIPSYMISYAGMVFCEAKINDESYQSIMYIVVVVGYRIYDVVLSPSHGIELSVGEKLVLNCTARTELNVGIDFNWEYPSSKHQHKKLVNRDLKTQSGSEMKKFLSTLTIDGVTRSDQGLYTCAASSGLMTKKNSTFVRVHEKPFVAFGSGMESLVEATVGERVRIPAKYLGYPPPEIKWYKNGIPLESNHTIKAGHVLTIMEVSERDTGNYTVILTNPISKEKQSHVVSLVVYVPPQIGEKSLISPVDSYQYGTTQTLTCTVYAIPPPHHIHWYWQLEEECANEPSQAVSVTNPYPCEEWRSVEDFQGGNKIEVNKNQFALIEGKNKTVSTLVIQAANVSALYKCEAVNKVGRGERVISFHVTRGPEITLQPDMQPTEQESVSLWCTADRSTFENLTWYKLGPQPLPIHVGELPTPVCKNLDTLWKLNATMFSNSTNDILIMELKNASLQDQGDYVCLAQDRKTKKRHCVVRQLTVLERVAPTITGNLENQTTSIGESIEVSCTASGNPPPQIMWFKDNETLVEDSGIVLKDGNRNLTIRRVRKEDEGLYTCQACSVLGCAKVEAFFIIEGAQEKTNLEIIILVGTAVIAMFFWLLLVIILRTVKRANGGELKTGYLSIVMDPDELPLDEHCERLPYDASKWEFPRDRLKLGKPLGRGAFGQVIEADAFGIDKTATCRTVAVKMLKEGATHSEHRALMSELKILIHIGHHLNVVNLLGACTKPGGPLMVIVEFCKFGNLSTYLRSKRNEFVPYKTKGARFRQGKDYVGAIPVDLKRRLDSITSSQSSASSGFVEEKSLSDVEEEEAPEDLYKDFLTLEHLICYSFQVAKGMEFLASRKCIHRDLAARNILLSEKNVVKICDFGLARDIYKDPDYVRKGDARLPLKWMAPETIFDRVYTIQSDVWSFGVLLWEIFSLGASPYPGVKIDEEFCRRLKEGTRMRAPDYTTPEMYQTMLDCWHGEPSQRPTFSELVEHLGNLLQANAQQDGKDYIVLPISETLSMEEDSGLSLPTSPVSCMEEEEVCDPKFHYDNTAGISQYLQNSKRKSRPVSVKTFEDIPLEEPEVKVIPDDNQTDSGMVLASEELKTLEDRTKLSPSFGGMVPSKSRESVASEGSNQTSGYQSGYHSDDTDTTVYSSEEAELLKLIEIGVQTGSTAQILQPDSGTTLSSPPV
Protein-tyrosine kinase 6 (Homo sapiens), sequence (Q13882 whole entry, looked up): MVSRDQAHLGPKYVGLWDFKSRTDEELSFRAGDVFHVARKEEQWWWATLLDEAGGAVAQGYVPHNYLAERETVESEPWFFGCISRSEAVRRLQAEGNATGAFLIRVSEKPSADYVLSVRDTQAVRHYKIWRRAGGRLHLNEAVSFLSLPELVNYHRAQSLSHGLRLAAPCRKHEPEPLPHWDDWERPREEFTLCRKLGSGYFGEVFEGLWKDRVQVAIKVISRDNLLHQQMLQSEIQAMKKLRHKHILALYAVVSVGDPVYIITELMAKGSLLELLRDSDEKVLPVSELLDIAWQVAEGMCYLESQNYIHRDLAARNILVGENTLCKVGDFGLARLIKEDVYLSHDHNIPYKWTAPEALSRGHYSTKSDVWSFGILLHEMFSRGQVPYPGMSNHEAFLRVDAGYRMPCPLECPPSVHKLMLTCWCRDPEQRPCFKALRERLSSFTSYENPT
Mitogen-activated protein kinase 11 (Homo sapiens), sequence (Q15759 whole entry): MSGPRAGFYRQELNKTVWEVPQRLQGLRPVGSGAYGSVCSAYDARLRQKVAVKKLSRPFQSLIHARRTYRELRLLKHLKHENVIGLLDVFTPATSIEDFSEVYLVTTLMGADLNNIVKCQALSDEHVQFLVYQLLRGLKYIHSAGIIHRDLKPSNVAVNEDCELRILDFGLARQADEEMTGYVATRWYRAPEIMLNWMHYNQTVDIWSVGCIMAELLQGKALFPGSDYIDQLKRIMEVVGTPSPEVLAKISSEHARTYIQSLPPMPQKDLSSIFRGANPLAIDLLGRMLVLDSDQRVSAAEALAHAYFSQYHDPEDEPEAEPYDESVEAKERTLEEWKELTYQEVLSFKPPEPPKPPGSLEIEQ
Serine/threonine-protein kinase tousled-like 1 (Homo sapiens), sequence (Q9UKI8 whole entry): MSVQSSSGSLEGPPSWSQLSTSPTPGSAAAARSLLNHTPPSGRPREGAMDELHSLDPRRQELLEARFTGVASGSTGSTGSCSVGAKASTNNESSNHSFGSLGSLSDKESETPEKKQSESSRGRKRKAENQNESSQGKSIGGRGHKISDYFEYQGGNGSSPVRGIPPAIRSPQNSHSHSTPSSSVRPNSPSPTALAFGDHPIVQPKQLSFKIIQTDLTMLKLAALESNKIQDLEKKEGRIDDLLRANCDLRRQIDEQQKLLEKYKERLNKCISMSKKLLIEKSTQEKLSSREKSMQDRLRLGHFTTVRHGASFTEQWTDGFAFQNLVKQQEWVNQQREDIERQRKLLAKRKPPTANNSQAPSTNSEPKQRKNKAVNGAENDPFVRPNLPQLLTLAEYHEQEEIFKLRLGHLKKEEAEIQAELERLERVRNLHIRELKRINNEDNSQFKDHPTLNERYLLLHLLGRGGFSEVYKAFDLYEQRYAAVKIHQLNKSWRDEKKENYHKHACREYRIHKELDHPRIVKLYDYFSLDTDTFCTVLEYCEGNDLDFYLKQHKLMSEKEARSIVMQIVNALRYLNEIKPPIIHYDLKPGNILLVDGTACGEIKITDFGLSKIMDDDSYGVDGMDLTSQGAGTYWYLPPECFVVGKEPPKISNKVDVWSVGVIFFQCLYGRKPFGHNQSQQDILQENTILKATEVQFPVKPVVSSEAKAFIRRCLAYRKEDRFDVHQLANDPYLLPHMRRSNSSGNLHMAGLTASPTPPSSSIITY
Ribosomal protein S6 kinase beta-1 (Homo sapiens), sequence (P23443 whole entry, looked up): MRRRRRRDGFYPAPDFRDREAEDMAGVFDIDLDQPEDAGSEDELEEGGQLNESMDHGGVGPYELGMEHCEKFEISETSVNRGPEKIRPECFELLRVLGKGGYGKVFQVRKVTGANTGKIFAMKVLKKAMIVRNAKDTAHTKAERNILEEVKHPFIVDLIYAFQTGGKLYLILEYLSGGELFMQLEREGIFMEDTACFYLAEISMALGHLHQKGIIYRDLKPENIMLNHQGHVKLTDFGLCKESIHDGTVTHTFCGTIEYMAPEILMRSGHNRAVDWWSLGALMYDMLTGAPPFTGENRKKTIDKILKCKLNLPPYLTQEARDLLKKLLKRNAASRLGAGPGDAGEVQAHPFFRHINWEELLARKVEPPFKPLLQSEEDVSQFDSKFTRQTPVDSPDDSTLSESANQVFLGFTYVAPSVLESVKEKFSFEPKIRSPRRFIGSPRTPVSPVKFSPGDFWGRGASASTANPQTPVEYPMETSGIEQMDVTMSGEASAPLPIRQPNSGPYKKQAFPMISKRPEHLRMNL

- Activity [1]: 90%
- Activity [2]: 54%
- Activity [3]: 93%
- Activity [4]: 52%
- Activity [5]: 59%
- Activity [6]: 39%
- Activity [7]: 61%
- Activity [8]: 91%
- Activity [9]: 92%
- Activity [10]: 77%
- Activity [11]: 44%
- Activity [12]: 108%
- Activity [13]: 93%
- Activity [14]: 102%
- IC50 [15]: 2100 nM
- half-life [16]: 2.76 h
- CL/F [17]: 36 mL/min/kg
Compound: N#Cc1cnc(Nc2cc(NC[C@H]3CNCCO3)c(C(F)(F)F)cn2)cn1 [SRA-737]
- Activity (HT-29): Active
- Activity (SW-620): Active
- Activity (Mus musculus [18]): inactive
- Activity [19]: 98%
- inhibition (Mus musculus [20]): Active
- inhibition (Mus musculus [21]): Active
- inhibition (Mus musculus [22]): Active
- Activity [23]: Toxic
- Activity [24]: Toxic
